Test results published in ChEMBL document CHEMBL1122659, “Synthesis of some phosphonates with antiherpetic activity” (1984).
≈ marks a conversion by molar mass, not a printed value. Calls of active or inactive are those of the source. The calls are words filed in the database; no cut-off is given here.

How the values were obtained:
[1] = In vitro ability to inhibit the herpes HSV-2 virus; format: functional, herpes simplex virus; settings: Oryctolagus cuniculus
Cavia porcellus [2] = species on record: Cavia porcellus; assay: Effect on the growth of Herpes simplex Type 1 on the skin of Guinea pigs infected intradermally on day 1 at 5% concentration; format: functional
Procedure, shortened: (§1)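 Guinea pigs were infected intradermally with HSV-1 on an epilated flank and treated topically with cream. Virus in skin-scraping supernatants was titered by plaque assay on BSC-1 monolayers. Dilutions of 10⁻¹ to 10⁻⁸ in Eagle's medium with 2% FCS were plated in triplicate and adsorbed 1 h at 37 °C. An agarose overlay followed, with 4 days' incubation, formalin fixation, crystal violet staining and plaque counting.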

Cavia porcellus [3] = species on record: Cavia porcellus; assay: Effect on the development of Herpetic vesicles in Guinea pigs infected intradermally with Herpes virus Hominis, Type 1,AA strain on day 1 at 5% concentration; format: functional
Procedure, shortened: (§2)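 Hartley albino guinea pigs (350–400 g) were infected with undiluted HSV-1 AA strain, 0.05 mL placed in a 12-mm circle on an epilated flank and given intradermally by vaccination gun. Test article was a topical cream, with treatment starting 24 h postinfection. Mean vesicle score was recorded on days 1–5 against placebo and nonmedicated groups.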

Cavia porcellus [4] = species on record: Cavia porcellus; assay: Effect on the growth of Herpes simplex Type 1 on the skin of Guinea pigs infected intradermally on day 4 at 5 % concentration; format: functional
Procedure, shortened: (§3)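 Guinea pigs (Hartley, 350–400 g) were infected intradermally on an epilated flank with undiluted HSV-1 AA strain and treated with topical cream. Supernatants of lesion skin scrapings were diluted 10⁻¹ to 10⁻⁸ and titered by plaque assay on BSC-1 monolayers in triplicate: 1 h adsorption at 37 °C, agarose overlay, 4 days at 37 °C, formalin fixation, crystal violet staining, plaques counted.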

Cavia porcellus [5] = species on record: Cavia porcellus; assay: Effect on the growth of Herpes simplex Type 1 on the skin of Guinea pigs infected intradermally on day 3 at 5 % concentration; format: functional; procedure, shortened: as §3
Cavia porcellus [6] = species on record: Cavia porcellus; assay: Effect on the growth of Herpes simplex Type 1 on the skin of Guinea pigs infected intradermally on day 2 at 5 % concentration; format: functional; procedure, shortened: as §3
Cavia porcellus [7] = species on record: Cavia porcellus; assay: Effect on the development of Herpetic vesicles in Guinea pigs infected intradermally with Herpes virus Hominis, Type 1,AA strain on day 2 at 5 % concentration; format: functional
Procedure, shortened: (§4)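 Albino Hartley guinea pigs (350–400 g) were infected intradermally with 0.05 mL undiluted HSV-1 AA strain, delivered by vaccination gun into a 12 mm marked area on an epilated flank. Topical cream treatment followed. Vesicle development was scored daily.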

Cavia porcellus [8] = species on record: Cavia porcellus; assay: Effect on the development of Herpetic vesicles in Guinea pigs infected intradermally with Herpes virus Hominis, Type 1,AA strain on day 4 at 5 % concentration; format: functional; procedure, shortened: as §4
Oryctolagus cuniculus = species on record: Oryctolagus cuniculus; assay: In vitro ability to inhibit the herpes HSV-2 virus; Inactive; format: functional, organism-based; settings: herpes simplex virus
Cavia porcellus [9] = species on record: Cavia porcellus; assay: Effect on the growth of Herpes simplex Type 1 on the skin of Guinea pigs infected intradermally on day 3 at 8 % concentration; format: functional; procedure, shortened: as §1
Cavia porcellus [10] = species on record: Cavia porcellus; assay: Effect on the growth of Herpes simplex Type 1 on the skin of Guinea pigs infected intradermally on day 4 at 8 % concentration; format: functional; procedure, shortened: as §1
Cavia porcellus [11] = species on record: Cavia porcellus; assay: Effect on the development of Herpetic vesicles in Guinea pigs infected intradermally with Herpes virus Hominis, Type 1,AA strain on day 1 at 8 % concentration; format: functional; procedure, shortened: as §2
Cavia porcellus [12] = species on record: Cavia porcellus; assay: Effect on the growth of Herpes simplex Type 1 on the skin of Guinea pigs infected intradermally on day 2 at 8 % concentration; format: functional; procedure, shortened: as §1
Cavia porcellus [13] = species on record: Cavia porcellus; assay: Effect on the development of Herpetic vesicles in Guinea pigs infected intradermally with Herpes virus Hominis, Type 1,AA strain on day 4 at 8 % concentration; format: functional; procedure, shortened: as §2
Cavia porcellus [14] = species on record: Cavia porcellus; assay: Effect on the development of Herpetic vesicles in Guinea pigs infected intradermally with Herpes virus Hominis, Type 1,AA strain on day 3 at 8 % concentration; format: functional; procedure, shortened: as §2
Cavia porcellus [15] = species on record: Cavia porcellus; assay: Effect on the growth of Herpes simplex Type 1 on the skin of Guinea pigs infected intradermally on day 1 at 8 % concentration; format: functional; procedure, shortened: as §1
Cavia porcellus [16] = species on record: Cavia porcellus; assay: Effect on the development of Herpetic vesicles in Guinea pigs infected intradermally with Herpes virus Hominis, Type 1,AA strain on day 2 at 8 % concentration; format: functional; procedure, shortened: as §2

CCOP(=O)(OCC)C(CCCCc1ccc(OC)cc1)C(C)=O (stereo unspecified)
MIC [1]: 25 mg/L (≈ 70.1 µM)

CCCOP(=O)(CCCCCCOc1ccc(OC)cc1Cl)OCCC
MIC [1]: 6 mg/L (≈ 14.7 µM)

CCOP(=O)(OCC)C(CCCCCCCOc1ccc(OC)cc1Cl)C(C)=O (stereo unspecified)
MIC [1]: 6 mg/L (≈ 13.4 µM)

Nc1nc2c(ncn2COCCO)c(=O)[nH]1 [ACYCLOVIR]
Log geometric mean (Cavia porcellus [2]): 4.3 pfu mg-1
Mean vesicle score (Cavia porcellus [3]): 0.58
Log geometric mean (Cavia porcellus [4]): 2.13 pfu mg-1
Log geometric mean (Cavia porcellus [5]): 3.31 pfu mg-1
Log geometric mean (Cavia porcellus [6]): 4.09 pfu mg-1
Mean vesicle score (Cavia porcellus [7]): 0.83
Mean vesicle score (Cavia porcellus [8]): 1

CCOP(=O)(CCCCCCCCOc1ccc(OC)cc1Cl)OCC
MIC (Oryctolagus cuniculus): inactive

CCOP(=O)(CCOc1ccc(OC(C)=O)cc1)OCC
MIC (Oryctolagus cuniculus): inactive

CCOP(=O)(CCCOc1ccc(OC)cc1Cl)OCC
MIC (Oryctolagus cuniculus): inactive

CCOP(=O)(CCCCCCOc1ccc(C(=O)O)cc1)OCC
MIC (Oryctolagus cuniculus): inactive

CCOP(=O)(CCCCCOc1ccc(OC)cc1Cl)OCC
MIC (Oryctolagus cuniculus): inactive

CCOP(=O)(OCC)C(CCCCOc1ccc(OC)cc1Cl)C(C)=O (stereo unspecified)
MIC [1]: 12 mg/L (≈ 29.5 µM)

CCOP(=O)(CCCCCCOc1ccc(Cl)cc1)OCC
MIC (Oryctolagus cuniculus): inactive

CCOC(=O)c1ccc(OCCCCCCP(=O)(OCC)OCC)cc1
MIC [1]: 6 mg/L (≈ 15.5 µM)

CCC(=O)C(CCCCCCOc1ccc(OC)cc1Cl)C(=O)CC [ARILDONE]
Log geometric mean (Cavia porcellus [9]): 2.92 ppfu mg-1
Log geometric mean (Cavia porcellus [10]): 2.62 pfu mg-1
Mean vesicle score (Cavia porcellus [11]): 0.33
Log geometric mean (Cavia porcellus [12]): 4.07 pfu mg-1
Mean vesicle score (Cavia porcellus [13]): 0.83
Mean vesicle score (Cavia porcellus [14]): 0.92
Log geometric mean (Cavia porcellus [15]): 4.13 pfu mg-1
Mean vesicle score (Cavia porcellus [16]): 0.83
